Test results reported in ChEMBL document CHEMBL1157717, “Design, synthesis and biological evaluation of 6-(benzyloxy)-4-methylquinolin-2(1H)-one derivatives as PDE3 inhibitors” (Bioorg Med Chem, 2010).

What was measured:
[1] = target: T1, cGMP-inhibited 3',5'-cyclic phosphodiesterase 3A (Homo sapiens, UniProt Q14432); assay: Inhibition of human PDE3A by fluorescence microplate reader
Outline: (§1)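 IMAP fluorescence-polarization PDE assay: 1 ng PDE3A or PDE3B, 100 nM FAM-cAMP in IMAP reaction buffer, 60 min at room temperature. Binding reagent (1:600) added for a further 60 min at room temperature. Read at ex 485/em 528 nm, in duplicate. % activity is normalised to the no-enzyme and maximum-FP values. IC50 comes from a sigmoidal fit over 0.01–100 μM.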

[2] = target: T2, cGMP-inhibited 3',5'-cyclic phosphodiesterase 3B (Homo sapiens, UniProt Q13370); assay: Inhibition of human PDE3B by fluorescence microplate reader; outline: as §1
Target sequence in this assay (Q13370 whole entry): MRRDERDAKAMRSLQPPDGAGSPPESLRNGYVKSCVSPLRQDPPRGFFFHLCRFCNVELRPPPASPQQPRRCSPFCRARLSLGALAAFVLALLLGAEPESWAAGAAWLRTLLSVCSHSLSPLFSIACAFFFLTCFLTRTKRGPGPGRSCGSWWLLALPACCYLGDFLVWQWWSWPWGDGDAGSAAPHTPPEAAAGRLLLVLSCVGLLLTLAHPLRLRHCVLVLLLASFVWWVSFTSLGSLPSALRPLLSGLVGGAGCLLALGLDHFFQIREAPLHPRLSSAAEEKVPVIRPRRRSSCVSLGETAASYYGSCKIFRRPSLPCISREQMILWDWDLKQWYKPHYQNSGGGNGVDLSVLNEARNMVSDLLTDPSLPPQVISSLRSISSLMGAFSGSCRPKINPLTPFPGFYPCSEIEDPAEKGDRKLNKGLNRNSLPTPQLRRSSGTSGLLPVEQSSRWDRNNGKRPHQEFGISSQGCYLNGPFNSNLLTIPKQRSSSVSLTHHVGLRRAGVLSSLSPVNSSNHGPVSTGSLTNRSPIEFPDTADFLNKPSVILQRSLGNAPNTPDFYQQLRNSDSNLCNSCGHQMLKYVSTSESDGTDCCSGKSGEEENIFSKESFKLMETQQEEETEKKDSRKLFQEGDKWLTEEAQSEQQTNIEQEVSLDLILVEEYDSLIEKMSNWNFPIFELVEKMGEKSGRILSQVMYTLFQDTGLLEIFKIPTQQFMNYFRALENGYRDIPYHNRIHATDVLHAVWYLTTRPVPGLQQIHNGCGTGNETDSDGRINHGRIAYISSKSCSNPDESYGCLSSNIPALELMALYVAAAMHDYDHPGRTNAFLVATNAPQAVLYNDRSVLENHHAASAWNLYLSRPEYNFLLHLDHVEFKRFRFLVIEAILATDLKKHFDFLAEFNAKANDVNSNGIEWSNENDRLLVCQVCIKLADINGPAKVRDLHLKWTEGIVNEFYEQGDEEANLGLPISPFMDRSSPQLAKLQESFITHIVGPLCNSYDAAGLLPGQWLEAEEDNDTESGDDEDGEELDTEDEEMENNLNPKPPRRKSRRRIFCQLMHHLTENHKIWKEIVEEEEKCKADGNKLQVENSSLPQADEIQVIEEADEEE

[3] = Positive inotropic activity in isolated reserpine-treated Wistar rat whole atrium assessed as contraction at 10 uM (Rvb=100+/-4%); format: functional, Cardiac atrium
Outline: (§2)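 Male Wistar rats (250–350 g) received reserpine 5 mg/kg ip 24 h before thiopental anaesthesia. Whole atria were mounted in Krebs–Henseleit gassed with 95% O2/5% CO2, 35–37 °C, pH 7.35–7.45, under about 0.5 g resting tension with 40–50 min equilibration. Only tyramine (1.5 μM)-unresponsive preparations were used. Compounds were added cumulatively (1–100 μM), with isometric force and rate recorded. Values are mean ± SEM, six atria.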

[4] = Positive inotropic activity in isolated reserpine-treated Wistar rat whole atrium assessed as heart rate at 10 uM (Rvb=100+/-3%); format: functional, Cardiac atrium; outline: as §2
[5] = Positive inotropic activity in isolated reserpine-treated Wistar rat whole atrium assessed as heart rate at 1 uM (Rvb=100+/-3%); format: functional, Cardiac atrium; outline: as §2
[6] = Positive inotropic activity in isolated reserpine-treated Wistar rat whole atrium assessed as contraction at 100 uM (Rvb=100+/-4%); format: functional, Cardiac atrium; outline: as §2
[7] = Positive inotropic activity in isolated reserpine-treated Wistar rat whole atrium assessed as heart rate at 100 uM (Rvb=100+/-3%); format: functional, Cardiac atrium; outline: as §2
[8] = Positive inotropic activity in isolated reserpine-treated Wistar rat whole atrium assessed as contraction at 1 uM (Rvb=100+/-4%); format: functional, Cardiac atrium; outline: as §2
[9] = target: T2, cGMP-inhibited 3',5'-cyclic phosphodiesterase 3B; assay: Ratio of IC50 for vesnarinone to IC50 for drug against human PDE3B by fluorescence microplate reader
Target sequence in this assay (Q13370 whole entry, looked up): as the sequence (Q13370 whole entry) above

[10] = target: T1, cGMP-inhibited 3',5'-cyclic phosphodiesterase 3A; assay: Ratio of IC50 for vesnarinone to IC50 for drug against human PDE3A by fluorescence microplate reader
[11] = Positive inotropic activity in isolated reserpine-treated Wistar rat whole atrium assessed as heart rate at 100 uM (Rvb=100+/-2%); format: functional, Cardiac atrium; outline: as §2
[12] = Positive inotropic activity in isolated reserpine-treated Wistar rat whole atrium assessed as contraction at 100 uM (Rvb=100+/-3%); format: functional, Cardiac atrium; outline: as §2
[13] = Positive inotropic activity in isolated reserpine-treated Wistar rat whole atrium assessed as contraction at 1 uM (Rvb=100+/-3%); format: functional, Cardiac atrium; outline: as §2
[14] = Positive inotropic activity in isolated reserpine-treated Wistar rat whole atrium assessed as contraction at 10 uM (Rvb=100+/-3%); format: functional, Cardiac atrium; outline: as §2
[15] = target: T1, cGMP-inhibited 3',5'-cyclic phosphodiesterase 3A; assay: Ratio of IC50 for vesnarinone to IC50 for drug against human PDE3A by fluorescence microplate reader
[16] = target: T2, cGMP-inhibited 3',5'-cyclic phosphodiesterase 3B; assay: Ratio of IC50 for vesnarinone to IC50 for drug against human PDE3B by fluorescence microplate reader
Target sequence in this assay (Q13370 whole entry, looked up): as the sequence (Q13370 whole entry) above

[17] = Positive inotropic activity in isolated reserpine-treated Wistar rat whole atrium assessed as heart rate at 10 uM (Rvb=100+/-2%); format: functional, Cardiac atrium; outline: as §2

T1 sequence (Q14432 whole entry): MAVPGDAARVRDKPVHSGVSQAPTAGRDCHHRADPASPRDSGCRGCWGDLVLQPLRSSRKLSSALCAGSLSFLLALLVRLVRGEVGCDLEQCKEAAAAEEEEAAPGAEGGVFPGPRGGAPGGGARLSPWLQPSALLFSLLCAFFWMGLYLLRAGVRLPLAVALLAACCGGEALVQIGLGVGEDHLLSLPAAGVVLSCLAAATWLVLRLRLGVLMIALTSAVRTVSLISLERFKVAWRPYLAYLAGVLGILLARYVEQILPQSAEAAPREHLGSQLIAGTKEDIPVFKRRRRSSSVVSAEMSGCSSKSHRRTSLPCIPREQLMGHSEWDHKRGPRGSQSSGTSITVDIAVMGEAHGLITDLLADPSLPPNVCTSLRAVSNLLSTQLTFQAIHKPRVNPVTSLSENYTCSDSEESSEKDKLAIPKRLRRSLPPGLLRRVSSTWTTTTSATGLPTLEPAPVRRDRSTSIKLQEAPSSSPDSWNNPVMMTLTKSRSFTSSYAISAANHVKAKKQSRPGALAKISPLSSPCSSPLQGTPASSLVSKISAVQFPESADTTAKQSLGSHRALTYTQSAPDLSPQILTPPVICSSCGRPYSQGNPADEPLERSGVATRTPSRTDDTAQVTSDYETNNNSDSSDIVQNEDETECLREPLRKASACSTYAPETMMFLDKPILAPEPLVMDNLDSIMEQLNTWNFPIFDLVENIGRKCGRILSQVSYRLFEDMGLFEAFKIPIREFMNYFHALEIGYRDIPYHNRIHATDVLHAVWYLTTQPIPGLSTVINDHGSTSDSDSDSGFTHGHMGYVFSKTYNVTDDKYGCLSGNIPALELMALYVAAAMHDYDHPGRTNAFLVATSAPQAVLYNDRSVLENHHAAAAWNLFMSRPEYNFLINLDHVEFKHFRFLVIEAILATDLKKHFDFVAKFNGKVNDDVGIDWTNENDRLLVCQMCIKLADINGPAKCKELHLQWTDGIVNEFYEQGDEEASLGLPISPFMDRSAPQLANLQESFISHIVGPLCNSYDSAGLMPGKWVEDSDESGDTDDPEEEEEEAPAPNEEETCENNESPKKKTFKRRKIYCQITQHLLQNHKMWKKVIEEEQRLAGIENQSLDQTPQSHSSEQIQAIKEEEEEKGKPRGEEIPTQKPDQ

Row | SMILES | IC50 [1] [nM] | IC50 [2] [nM] | other results
1 | Cc1cc(=O)[nH]c2ccc(OCc3cccc(C(=O)N4CCCCC4)c3)cc12 | 660 | 1730 | 
2 | Cc1cc(=O)[nH]c2ccc(OCc3cccc(C(=O)N4CCC(C(=O)O)CC4)c3)cc12 | 840 | 1280 | 
3 | Cc1cc(=O)[nH]c2ccc(OCc3cccc(C(=O)N4CCN(CCO)CC4)c3)cc12 | 1650 | 2800 | 
4 | Cc1cc(=O)[nH]c2ccc(OCc3cccc(C(=O)N4CCCC4)c3)cc12 | 640 | 1200 | 
5 | COc1ccc(C(=O)N2CCN(c3ccc4c(c3)CCC(=O)N4)CC2)cc1OC [VESNARINONE] | 10700 | 13200 | Activity [3]: 121%; Activity [4]: 109%; Activity [5]: 103%; Activity [6]: 141%; Activity [7]: 114%; Activity [8]: 102%
6 | Cc1cc(=O)[nH]c2ccc(OCc3cccc(C(=O)N4CCOCC4)c3)cc12 | 1340 | 1540 | 
7 | Cc1cc(=O)[nH]c2ccc(OCc3cccc(C(=O)N4CCC(C)CC4)c3)cc12 | 430 | 1610 | 
8 | Cc1cc(=O)[nH]c2ccc(OCc3cccc(C(=O)N4CCN(C)CC4)c3)cc12 | 1760 | 3510 | Ratio IC50 [9]: 4; Ratio IC50 [10]: 6
9 | CCN1CCN(C(=O)c2cccc(COc3ccc4[nH]c(=O)cc(C)c4c3)c2)CC1 | 1440 | 1930 | Activity [11]: 116%; Activity [12]: 146%; Activity [13]: 101%; Activity [14]: 123%; Ratio IC50 [15]: 25; Ratio IC50 [16]: 8; Activity [17]: 108%
10 | Cc1cc(=O)[nH]c2ccc(OCc3cccc(C(=O)N4CCC(O)CC4)c3)cc12 | 1350 | 910 | 
11 | Cc1cc(=O)[nH]c2ccc(OCc3cccc(C(=O)N4CCC(=O)CC4)c3)cc12 | 1260 | 1140 | 
